Data as given in ChEMBL document CHEMBL1148488, “Design, synthesis, and evaluation of a liposaccharide drug delivery agent: application to the gastrointestinal absorption of gentamicin” (J Med Chem, 2004).

What was measured:
Format in all cases: ADME, organism-based
Rattus norvegicus = assay: Bioavailability in rat (dose 3 mg/kg i.v.); conditions: in vivo, iv
[1] = Oral bioavailability in rat (dose 60 mg/kg p.o.); conditions: in vivo
Procedure, shortened: (§1)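 Cannulated male Sprague–Dawley rats (300–350 g), fasted 15 h, given 60 mg/kg by oral gavage under light O2/CO2 anaesthesia in 1 mL 5% DMSO/water at pH 8. Arterial plasma sampled 0–120 min and assayed by fluorescence polarization immunoassay. Cmax is observed; AUC0–120 is trapezoidal. F = AUCpo·dose_iv/(AUCiv·dose_po)×100, using iv 3 mg/kg. Mean ± SEM, 4–5 rats.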

[2] = Area under the curve at a concentration of 3 mg/kg in rats, intravenously; design: dose 3 mg/kg, route intravenous; conditions: rat, in vivo, iv, read-out: AUC 120 (converted)
Procedure, shortened: (§2)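 Male Sprague–Dawley rats (300–350 g) with femoral artery cannula, dosed next day at 3 mg/kg in 0.3 mL heparinized saline via lateral tail vein. Arterial blood drawn at 0, 5, 10, 15, 30, 60, 90, 120 min, and plasma frozen at –70 °C. Gentamicin measured by fluorescence polarization immunoassay (LOD 0.30 μg/mL). Cmax is the observed value; AUC0–120 by linear trapezoidal rule. Mean ± SEM, 4–5 rats.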

[3] = Area under the curve at a concentration of 60 mg/kg perorally in rats along with control; design: dose 60 mg/kg, route oral; conditions: rat, in vivo, po, read-out: AUC 120 (converted); procedure, shortened: as §1
[4] = Maximum plasma concentration at a concentration of 3 mg/kg in rats, intravenously; design: dose 3 mg/kg, route intravenous; conditions: rat, iv; procedure, shortened: as §2
[5] = Maximum plasma concentration at a concentration of 60 mg/kg perorally in rats along with control; design: dose 60 mg/kg, route oral; conditions: rat, po; procedure, shortened: as §1

F (Rattus norvegicus) [%] | bioavailability [1] [%] | AUC [2] [ng·h/mL] | AUC [3] [ng·h/mL] | Cmax [4] [ng/mL] | Cmax [5] [ng/mL] | Bioavailabiility (Rattus norvegicus) [%] | bioavailability ([1]; read-out: Bioavailabiility) [%] | Compound
100 | 1.4 | 4180 | 1180 | 8190 | 770 |  |  | CNC(C)C1CC[C@H](N)[C@@H](OC2[C@@H](O)[C@@H](O[C@H]3OC[C@H](O)[C@@H](NC)[C@@H]3O)[C@H](N)C[C@@H]2N)O1.O=S(=O)(O)O (stereo partly drawn)
100 | 1.4 | 4180 | 1180 | 8190 | 770 |  |  | CN[C@@H]1[C@H](O)[C@H](O[C@H]2[C@H](N)C[C@H](N)C(O[C@H]3OC(C(C)N)CC[C@@H]3N)[C@H]2O)OC[C@@H]1O.O=S(=O)(O)O (stereo partly drawn)
 |  | 4180 | 1180 | 8190 | 770 | 100 | 1.4 | CN[C@@H]1C(O)[C@H](O[C@@H]2C(O)C(O[C@H]3OC(CN)CCC3N)[C@@H](N)C[C@H]2N)OC[C@@H]1O.O=S(=O)(O)O (stereo partly drawn)
